Source: ChEMBL document CHEMBL4138312 (J Med Chem, 2018)

Tests used:
A549 = test: Antiproliferative activity against human A549 cells after 48 hrs by Alamar Blue based assay; assay type: functional; conditions: A549, 48 h
Outline: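 Antiproliferation assay in A549 cells, reported as GI50.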

[1] = target: T1, Tyrosine-protein kinase JAK3 (Homo sapiens) (UniProt P52333); test: Inhibition of recombinant human GST-tagged JAK3 (781 to 1124 residues) expressed in baculovirus at 1 uM
T1 sequence (whole entry): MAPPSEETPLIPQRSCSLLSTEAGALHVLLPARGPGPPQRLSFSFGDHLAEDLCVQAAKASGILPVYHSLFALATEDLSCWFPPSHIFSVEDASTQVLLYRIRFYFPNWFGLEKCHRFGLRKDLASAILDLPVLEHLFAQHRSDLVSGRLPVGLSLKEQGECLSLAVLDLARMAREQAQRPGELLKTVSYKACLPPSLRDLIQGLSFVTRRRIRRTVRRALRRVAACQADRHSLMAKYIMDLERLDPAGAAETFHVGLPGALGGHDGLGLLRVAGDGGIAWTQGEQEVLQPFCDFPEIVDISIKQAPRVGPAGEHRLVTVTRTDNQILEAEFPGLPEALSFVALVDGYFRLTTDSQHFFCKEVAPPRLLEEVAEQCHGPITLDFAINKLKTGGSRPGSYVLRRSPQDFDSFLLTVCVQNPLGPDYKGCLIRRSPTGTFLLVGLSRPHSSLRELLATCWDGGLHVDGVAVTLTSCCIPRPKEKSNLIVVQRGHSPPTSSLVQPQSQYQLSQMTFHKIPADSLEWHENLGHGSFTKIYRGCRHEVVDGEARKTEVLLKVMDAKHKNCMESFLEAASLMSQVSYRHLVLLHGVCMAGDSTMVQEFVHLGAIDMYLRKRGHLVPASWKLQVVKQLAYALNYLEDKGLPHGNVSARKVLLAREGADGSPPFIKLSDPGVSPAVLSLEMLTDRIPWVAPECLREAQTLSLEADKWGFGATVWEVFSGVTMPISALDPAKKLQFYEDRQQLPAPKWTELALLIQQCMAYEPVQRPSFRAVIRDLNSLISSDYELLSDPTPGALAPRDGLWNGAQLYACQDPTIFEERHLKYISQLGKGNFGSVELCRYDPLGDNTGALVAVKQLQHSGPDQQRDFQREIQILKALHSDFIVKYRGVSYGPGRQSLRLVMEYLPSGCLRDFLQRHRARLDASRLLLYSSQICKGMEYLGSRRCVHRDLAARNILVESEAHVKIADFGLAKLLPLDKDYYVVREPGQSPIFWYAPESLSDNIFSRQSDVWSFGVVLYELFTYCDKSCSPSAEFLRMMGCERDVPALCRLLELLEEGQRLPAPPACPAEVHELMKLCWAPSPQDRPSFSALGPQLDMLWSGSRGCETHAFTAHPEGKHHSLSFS
Outline: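 Single-concentration screen at 1 μM across a panel of 386 kinases to profile broad kinase selectivity.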

[2] = target: T2, Tyrosine-protein kinase JAK3 (Homo sapiens, UniProt P52333); test: Inhibition of recombinant human JAK3 (781 to 1124 residues) expressed in insect cells using 5FAM-GEEPLYWSFPAKKK-NH2 as substrate after 10 mins by caliper assay
T2 sequence (P52333 whole entry): T1 sequence (whole entry)
Outline: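 Biochemical kinase inhibition IC50 measured at 5 mM ATP. Values are the geometric mean of at least two independent experiments.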

[3] = Oral bioavailability in CD1 mouse at 10 mg/kg administered via gavage by LC/MS/MS analysis; assay type: ADME, organism-based; conditions: in vivo
Outline: (§1)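 Mouse pharmacokinetics after oral dosing at 10 or 50 mg/kg. The 10 mg/kg dose was given in 10% HPbCD + 5% dextrose in WFI at pH 4. The 50 mg/kg dose was given in 5% SBECD in WFI at pH 2. Plasma exposure (AUC), half-life and oral bioavailability were derived.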

[4] = Protein binding in CD1 mouse plasma assessed as unbound fraction; assay type: ADME, cell-free
[5] = Half life in CD1 mouse at 3 mg/kg, iv by LC/MS/MS analysis; assay type: ADME, organism-based; conditions: in vivo
Outline: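 Mouse pharmacokinetics after a single iv dose of 3 mg/kg in 10% HPbCD + 5% dextrose in WFI at pH 4. Plasma clearance, half-life and steady-state volume of distribution were derived.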

[6] = target: T3, NUAK family SNF1-like kinase 1 (Homo sapiens) (UniProt O60285); test: Inhibition of recombinant human full length His-tagged NUAK1 expressed in baculovirus at 1 uM
T3 sequence (whole entry): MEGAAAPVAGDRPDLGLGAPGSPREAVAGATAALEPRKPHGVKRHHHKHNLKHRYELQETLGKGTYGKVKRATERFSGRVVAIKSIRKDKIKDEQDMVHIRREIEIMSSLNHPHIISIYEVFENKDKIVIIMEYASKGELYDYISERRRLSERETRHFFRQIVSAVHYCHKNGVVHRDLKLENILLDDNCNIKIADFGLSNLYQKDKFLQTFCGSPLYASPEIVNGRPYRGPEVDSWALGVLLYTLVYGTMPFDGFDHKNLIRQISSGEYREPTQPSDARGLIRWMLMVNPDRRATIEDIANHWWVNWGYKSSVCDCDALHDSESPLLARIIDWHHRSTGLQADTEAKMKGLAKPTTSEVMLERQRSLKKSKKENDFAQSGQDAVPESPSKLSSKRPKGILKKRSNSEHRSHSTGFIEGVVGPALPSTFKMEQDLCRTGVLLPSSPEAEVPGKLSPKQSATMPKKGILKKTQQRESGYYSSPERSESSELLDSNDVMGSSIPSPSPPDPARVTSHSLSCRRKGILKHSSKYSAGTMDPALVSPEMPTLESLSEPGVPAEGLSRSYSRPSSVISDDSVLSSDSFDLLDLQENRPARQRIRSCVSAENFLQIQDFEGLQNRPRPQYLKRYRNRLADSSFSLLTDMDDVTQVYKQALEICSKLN
Outline: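 Kinase panel of 386 kinases, each screened at a single concentration of 1 μM.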

[7] = AUC in CD1 mouse at 50 mg/kg, po administered via gavage by LC/MS/MS analysis; assay type: ADME, organism-based; conditions: in vivo; outline: as §1

GI50 (A549): > 10 µM | inhibition [1]: 46% | IC50 [2]: > 30 µM | bioavailability [3]: 30% | fraction unbound [4]: 0.15 | half-life [5]: 2.4 h | inhibition [6]: 71% | AUC [7]: 18.9 µM·h
SMILES: CC[C@@H](C)Nc1nc(Nc2cc(N3C[C@@H]4C[C@H]3CN4C)cnc2F)ncc1C
